# Biofilm kill mix – clotrimazole potentiators killing C. albicans biofilm, primary screen, 4-compound mixtures; C. albicans biofilm persisters + clotrimazole, fluorescence viability; primary screen in compound mixtures of four per well; inhibition, % at 7.6 µM; 0.02% of 120,000 active;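 active = inhibition above 30.3% in the primary screen of four-compound pools, then above 30% when the compound was retested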;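 note: compounds exposed to preformed 24 h biofilms for 48 h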
#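 Incubation: 24 h biofilm formation, then 48 h compound exposure, 37 °C | Material: C. albicans biofilms | Buffer or medium: RPMI/MOPS medium, pH 7.0 | Measured by: 2-h Alamar Blue fluorescence, 535/590 nm excitation/emission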
# 14-3-3 Bad inh – inhibitors of 14-3-3 zeta/Bad binding, primary screen, biochemical, TR-FRET, bovine 14-3-3 zeta; TR-FRET 14-3-3zeta/Dy647-pBad peptide displacement, 1 h; inhibition, % at 21.7 µM; 0.71% of 220,000 active; AID 781, 2007;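 active = inhibition above about 70%, limit read from the data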
# Target sequence (P63103 whole entry, looked up): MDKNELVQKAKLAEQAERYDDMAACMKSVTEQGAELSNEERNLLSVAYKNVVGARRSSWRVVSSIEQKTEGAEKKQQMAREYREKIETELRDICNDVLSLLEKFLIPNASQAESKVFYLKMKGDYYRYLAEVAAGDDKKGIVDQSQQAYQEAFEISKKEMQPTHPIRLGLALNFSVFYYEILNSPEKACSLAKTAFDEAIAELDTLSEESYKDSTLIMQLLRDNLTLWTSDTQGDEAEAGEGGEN
# Bim-Mcl-1 – inhibitors of Bim peptide binding to Mcl-1, primary screen, biochemical, bead-based flow cytometry, multiplex; Induced myeloid leukemia cell differentiation protein Mcl-1 (Homo sapiens), Q07820; Bim peptide-Mcl-1 binding; inhibition, % at 10 µM; 0.1% of 190,000 active; in the data active = inhibition above about 40%
# Target sequence (Q07820 whole entry, looked up): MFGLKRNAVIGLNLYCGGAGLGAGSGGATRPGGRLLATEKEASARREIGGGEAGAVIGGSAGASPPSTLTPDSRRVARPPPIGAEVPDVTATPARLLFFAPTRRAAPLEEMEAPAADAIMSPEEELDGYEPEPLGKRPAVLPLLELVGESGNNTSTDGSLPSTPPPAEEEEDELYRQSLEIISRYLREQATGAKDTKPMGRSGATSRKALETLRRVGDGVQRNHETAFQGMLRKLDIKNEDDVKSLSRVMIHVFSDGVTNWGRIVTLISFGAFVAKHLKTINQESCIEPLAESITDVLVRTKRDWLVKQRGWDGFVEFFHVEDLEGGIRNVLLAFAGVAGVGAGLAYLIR
# Hck Nef HTS – inhibitors of Nef-activated human Hck kinase, primary screen, biochemical, Z-Lyte FRET, 384-well, Hck-YEEI. inhibition, % at 20 µM. Tyrosine-protein kinase HCK (Homo sapiens), P08631. AID 463187, 2010. 0.68% of 220,000 active. Recombinant Hck-YEEI plus Nef, Z-Lyte FRET kinase assay;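 active = Hck-Nef kinase inhibition above about 50%, limit read from the data; inactive = inhibition below that limit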
# Mcl1-Bid inh – Mcl-1/Bid binding inhibitors, primary screen, biochemical, TR-FRET, 1536-well. 0.97% of 220,000 active. TR-FRET Mcl-1/Bid-Dy647 peptide binding. inhibition, % at 21.7 µM. Induced myeloid leukemia cell differentiation protein Mcl-1 (Homo sapiens), Q07820;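 active = compounds that cut the binding signal by more than half at the single screening dose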;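 note: His-tagged Mcl-1 with europium anti-His antibody binding Bid BH3 peptide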
# Mcl1-Noxa inh – Mcl-1/Noxa binding inhibitors, primary screen, biochemical, TR-FRET, 1536-well; Induced myeloid leukemia cell differentiation protein Mcl-1 (Homo sapiens), Q07820; TR-FRET Mcl-1/Noxa peptide binding, 2 h; inhibition, % at 21.7 µM; 1.5% of 220,000 active;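 active = compounds that cut the protein-peptide binding signal by more than 50% relative to plate controls in a single-dose test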;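 note: His-tagged Mcl-1 with rhodamine Noxa BH3 peptide and terbium anti-His antibody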
# Hits are given with their value; . = inactive; / = not tested or not shown; [ ] = remark or other dose. Compounds with a hit are over-represented: about 3.2% of the library has one in this group of screens.
SMILES,Biofilm kill mix,14-3-3 Bad inh,Bim-Mcl-1,Hck Nef HTS,Mcl1-Bid inh,Mcl1-Noxa inh
CCn1c2ccccc2c2cc(NC(=O)c3ccco3)ccc21,/,91.0,.,.,.,.
O=C(CSc1nnc2scc(-c3ccccc3)n12)N1CCN(Cc2ccccc2)CC1,/,.,.,.,94.7,.
Cc1cc(/C(N)=N/OC(=O)c2ccc(Cl)cc2)no1,.,70.1,/,.,.,.
Cc1ccc(NC(=O)c2ccc3ncsc3c2)cc1S(=O)(=O)N(C)C,.,.,/,.,67.2,.
CC(C)n1nnnc1SCC(=O)N1CCN(C(=O)c2ccco2)CC1,/,.,93.0,.,.,.
COc1cc(/C=C2\SC(c3ccc(C)cc3)=NC2=O)cc(OC)c1O,/,.,.,.,.,51.5
N#Cc1ccsc1NC(=O)c1cccc([N+](=O)[O-])c1,.,.,.,.,.,54
CSC1=C(C#N)C(c2sccc2C)CC(=O)N1 (stereo not drawn),.,.,.,.,.,.
CC(C)CC1NC(=O)N(CC(=O)c2ccc3c(c2)OCCO3)C1=O (stereo not drawn),/,.,.,.,.,98
Cc1ccccc1NC(=O)c1c(C)[nH]c(=S)c(C#N)c1-c1ccc(Cl)cc1,.,.,/,.,71,.
CCN(CC)c1ccc(NC2=C(Cl)C(=O)c3ccccc3C2=O)cc1,.,.,.,.,.,89
COC(=O)CSc1n[nH]c(-c2cccnc2)n1,/,.,.,.,.,.
C/C=C\C(=O)Nc1cccc(C2=NOC3(C2)C[C@@H](C(N)=O)N(C(=O)c2ccccc2)C3)c1 (stereo partly drawn),.,.,/,.,.,.
Cc1ccc(S(=O)(=O)N2CCN(CC(=O)Nc3ccc(N4CCOCC4)cc3)CC2)cc1C,.,.,.,.,.,.
C=CCc1ccc(OCCOCCOc2cccc3ccc(C)nc23)c(OC)c1,/,74.2,.,.,80.3,.
O=C1c2ccccc2C(=O)N1n1c(=O)[nH]c2ccccc2c1=O,/,.,.,.,.,.
COc1cc2c(-c3ccc(O)cc3)nc3c(c(C)nn3-c3ccccc3)c2cc1OC,.,.,.,.,61,80
N=C(c1ccc([N+](=O)[O-])cc1)N1CCCCCC1,.,.,.,.,.,.
CCOC(=O)Cc1nnc(Nc2cccc(C)c2)c2ccccc12,/,.,.,.,64.5,.
CCOC(=O)C(C)(C)n1nnc(-c2ccc([N+](=O)[O-])cc2)n1,.,.,.,.,.,.
Cc1cc2c3c(c1)C(C)(c1ccccc1)CC(C)(C)N3C(=O)C21C(C#N)=C(N)OC2=C1C(=O)CC(C)(C)C2 (stereo not drawn),/,.,.,.,.,.
CCCNC(=O)C12CCC(C)(c3nc4cc(C)c(C)cc4nc31)C2(C)C (stereo not drawn),.,.,.,.,.,.
CN(C)c1nc2n(c(=O)n1)C(C#N)CS2 (stereo not drawn),/,.,.,.,.,.
COc1ccc(Nc2nc(C(=O)N(CCO)Cc3ccccc3)cs2)cc1,.,.,.,.,.,.
Cc1ccc(-c2nc(N3CCOCC3)sc2C(=O)N2CCOCC2)cc1,.,.,.,.,.,.
SMILES,Biofilm kill mix,14-3-3 Bad inh,Bim-Mcl-1,Hck Nef HTS,Mcl1-Bid inh,Mcl1-Noxa inh
OCC1CCCN(c2nc(CN3CCCCC3)nc3scc(-c4ccccc4)c23)C1 (stereo not drawn),.,.,.,.,97,.
O=C1c2ccccc2CCC12N=NCC2c1ccccc1 (stereo not drawn),/,.,.,.,.,.
CC(C)(C)OC(=O)NCCC(=O)Oc1ccc2ccc(=O)oc2c1,/,.,.,73,.,.
CC(C)Nc1nnc(SCC(=O)Nc2ccc3c(c2)C(=O)c2ccccc2C3=O)s1,.,.,.,.,.,78
O=c1[nH]c2cc3c(cc2cc1CN(CCO)S(=O)(=O)c1ccccc1Cl)OCCO3,/,.,.,.,.,.
COC(=O)c1ccc(Oc2c(F)c(F)nc(N3CCOCC3)c2F)cc1,.,.,.,.,.,.
COc1ccc2oc(-c3ccc(NC(=O)c4ccc(N5CCOCC5)c([N+](=O)[O-])c4)cc3)nc2c1,.,.,.,.,.,55
O=C(NC1CCCC1)C(c1ccncc1)N(C(=O)c1csnn1)C1CCCC1 (stereo not drawn),.,.,.,.,.,.
NC(=O)Cn1c(=O)n(Cc2ccco2)c(=O)c2c3c(sc21)CCCCC3,/,.,.,.,.,64
O=[N+]([O-])c1cc(Br)c(O)c(/C=N/Nc2nnnn2-c2cccc3ccccc23)c1,/,.,.,.,66.4,.
COc1cc(CN2CCN(Cc3ccc(C)cc3)C(CCO)C2)cc(OC)c1O (stereo not drawn),.,.,.,.,.,.
Nc1ncc(N=Nc2cc(C(=O)O)ccc2Cl)s1,.,.,/,.,.,67
Cc1ccc(-c2n[nH]c(=S)n2C)cc1Cl,.,.,.,.,.,53.3
Cn1nc(C(=O)Nc2sc3c(c2C#N)CCCC3)ccc1=O,.,.,.,.,.,.
CC1(C)C2CCC(C2)C1(C)NC(=O)CNC1CCCCC1 (stereo not drawn),.,.,.,.,.,.
CCCCN(C)C(=O)c1cc2cc3ccc(OC)cc3nc2s1,/,84[fluorescence artefact?],.,.,.,.
O=C(CN(Cc1ccc(F)cc1)S(=O)(=O)c1ccccc1)N1CCCCC1,/,.,.,.,.,62
Cc1cc(N2CCN(C)CC2)nc2ccc(NC(=S)N3CCCCC3)cc12,.,.,.,.,.,.
CCCc1cc(=O)[nH]c(SCCN2C(=O)c3ccccc3C2=O)n1,.,.,.,.,.,.
CSCc1nc2sc(C(=O)Nc3nc(C)cs3)c(C)c2c(=O)[nH]1,.,.,.,.,.,79
COc1ccc2cc(C3CC(c4ccco4)=NN3S(C)(=O)=O)c(Cl)nc2c1 (stereo not drawn),.,.,/,.,.,.
COc1cc(OC)c(NC(C)C(=O)N2CCCC2)cc1Cl (stereo not drawn),.,.,.,.,.,.
COc1cc2c(cc1OC)/C(=C/C(=O)N1CCOCC1)NC(C)(C)C2,/,.,.,.,.,.
CC(N=C1NC(C)(C)Cc2ccccc21)C(=O)O (stereo not drawn),.,91.3,.,.,.,.
Fc1cccc(NCc2ccoc2)c1,/,82.5,.,.,.,.
COc1ccc(OC)c(CN2CCC(C(=O)N3CCOCC3)CC2)c1,.,.,.,.,53,.
COc1ccc(-c2nn(-c3ccccc3)cc2/C=N/Nc2ccc3ccccc3n2)cc1OC,.,.,.,.,.,.

# Screens from PubChem.
